Laboratory results reported in ChEMBL document CHEMBL2375359, “Synthesis and antibacterial evaluation of novel pleuromutilin derivatives” (2013).
Converted amounts (≈) assume the structure as drawn.

Legend:
Assay type in all cases: functional
Staphylococcus aureus [1] = test: Antibacterial activity against methicillin-resistant Staphylococcus aureus at 320 ug/ml after 24 hrs by Oxford cup assay; settings: read-out: IZ
Method in brief: (§1)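 Oxford cup diffusion: clinical isolate inoculum in 0.9% saline set by McFarland standard, spread evenly on nutrient agar. Cups placed equidistant on the surface and filled with compound solutions prepared as for the agar dilution test, at several concentrations. Inhibition zone measured after 24 h at 37 °C.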

Staphylococcus aureus [2] = test: Antibacterial activity against methicillin-resistant Staphylococcus aureus at 160 ug/ml after 24 hrs by Oxford cup assay; settings: read-out: IZ; method in brief: as §1
[3] = tested on: Staphylococcus epidermidis; test: Antibacterial activity against methicillin-resistant Staphylococcus epidermidis at 320 ug/ml after 24 hrs by Oxford cup assay; settings: read-out: IZ; method in brief: as §1
Streptococcus agalactiae [4] = test: Antibacterial activity against Streptococcus agalactiae at 160 ug/ml after 24 hrs by Oxford cup assay; settings: read-out: IZ
Method in brief: (§2)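 Oxford cup diffusion with clinical isolates. Inoculum made in 0.9% saline to a McFarland standard and spread evenly on nutrient agar. Compound solutions, prepared as for the agar dilution test, were added at the stated concentration to Oxford cups set equidistant on the agar surface. Inhibition zones were measured after 24 h at 37 °C.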

[5] = tested on: Staphylococcus epidermidis; test: Antibacterial activity against methicillin-resistant Staphylococcus epidermidis after 48 hrs by agar dilution method
Method in brief: (§3)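 Agar dilution per NCCLS: 2-fold serial dilutions incorporated into hot Mueller-Hinton agar. Clinical isolates grown from blood slants, suspended in sterile 0.90% NaCl to about 10⁵–10⁶ cfu/mL, spotted onto plates. Incubation 36.5 °C, 48 h. MIC taken as the lowest concentration giving complete growth inhibition. Run in triplicate at pH 7.40.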

[6] = tested on: Staphylococcus epidermidis; test: Antibacterial activity against methicillin-resistant Staphylococcus epidermidis at 160 ug/ml after 24 hrs by Oxford cup assay; settings: read-out: IZ; method in brief: as §1
Escherichia coli [7] = test: Antibacterial activity against Escherichia coli at 80 ug/ml after 24 hrs by Oxford cup assay; settings: read-out: IZ; method in brief: as §2
Streptococcus agalactiae [8] = test: Antibacterial activity against Streptococcus agalactiae after 48 hrs by agar dilution method
Method in brief: (§4)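 Agar dilution per NCCLS on clinical isolates. 2-fold serial dilutions of compound (2 mL) mixed into 18 mL hot Mueller-Hinton agar. Inoculum from blood slants, adjusted to approx. 10⁵–10⁶ cfu/mL in sterile 0.90% NaCl, then spotted onto the plates. Incubated 36.5 °C, 48 h. MIC is the lowest concentration giving complete growth inhibition. Run in triplicate at pH 7.40.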

Streptococcus agalactiae [9] = test: Antibacterial activity against Streptococcus agalactiae at 80 ug/ml after 24 hrs by Oxford cup assay; settings: read-out: IZ; method in brief: as §2
Staphylococcus aureus [10] = test: Antibacterial activity against methicillin-resistant Staphylococcus aureus at 80 ug/ml after 24 hrs by Oxford cup assay; settings: read-out: IZ; method in brief: as §1
Escherichia coli [11] = test: Antibacterial activity against Escherichia coli at 320 ug/ml after 24 hrs by Oxford cup assay; settings: read-out: IZ; method in brief: as §2
Escherichia coli [12] = test: Antibacterial activity against Escherichia coli at 160 ug/ml after 24 hrs by Oxford cup assay; settings: read-out: IZ; method in brief: as §2
Escherichia coli [13] = test: Antibacterial activity against Escherichia coli after 48 hrs by agar dilution method; method in brief: as §4
[14] = tested on: Staphylococcus epidermidis; test: Antibacterial activity against methicillin-resistant Staphylococcus epidermidis at 80 ug/ml after 24 hrs by Oxford cup assay; settings: read-out: IZ; method in brief: as §1
Streptococcus agalactiae [15] = test: Antibacterial activity against Streptococcus agalactiae at 320 ug/ml after 24 hrs by Oxford cup assay; settings: read-out: IZ; method in brief: as §2
Staphylococcus aureus [16] = test: Antibacterial activity against methicillin-resistant Staphylococcus aureus after 48 hrs by agar dilution method; method in brief: as §3

| SMILES | zone of inhibition at 320 µg/mL (Staphylococcus aureus [1]) [mm] | zone of inhibition at 160 µg/mL (Staphylococcus aureus [2]) [mm] | zone of inhibition at 320 µg/mL [3] [mm] | zone of inhibition at 160 µg/mL (Streptococcus agalactiae [4]) [mm] | MIC [5] [µg/mL] | zone of inhibition at 160 µg/mL [6] [mm] | zone of inhibition at 80 µg/mL (Escherichia coli [7]) [mm] | MIC (Streptococcus agalactiae [8]) [µg/mL] | zone of inhibition at 80 µg/mL (Streptococcus agalactiae [9]) [mm] | zone of inhibition at 80 µg/mL (Staphylococcus aureus [10]) [mm] | zone of inhibition at 320 µg/mL (Escherichia coli [11]) [mm] | zone of inhibition at 160 µg/mL (Escherichia coli [12]) [mm] | MIC (Escherichia coli [13]) [µg/mL] | zone of inhibition at 80 µg/mL [14] [mm] | zone of inhibition at 320 µg/mL (Streptococcus agalactiae [15]) [mm] | MIC (Staphylococcus aureus [16]) [µg/mL] |
| --- | --- | --- | --- | --- | --- | --- | --- | --- | --- | --- | --- | --- | --- | --- | --- | --- |
| C=C[C@]1(C)C[C@@H](OC(=O)CSC(C)(C)CNC(=O)c2cccc(N)c2)[C@]2(C)[C@H](C)CC[C@]3(CCC(=O)[C@H]32)[C@@H](C)[C@@H]1O | 10.2 | 10.8 | 11.2 | 9.8 | 1 (≈ 1.71 µM) | 9.72 | 9.94 | 0.5 (≈ 0.855 µM) | 8.86 | 9.56 | 10.7 | 12.5 | 8 (≈ 13.7 µM) | 9.63 | 9.66 | 2 (≈ 3.42 µM) |
| C=C[C@]1(C)C[C@@H](OC(=O)CSC(C)(C)CNC(=O)c2ccc(N)cc2)[C@]2(C)[C@H](C)CC[C@]3(CCC(=O)[C@H]32)[C@@H](C)[C@@H]1O | 22.2 | 21.6 | 17.9 | 11.6 | 0.5 (≈ 0.855 µM) | 18.1 | 18.1 | 0.5 (≈ 0.855 µM) | 10.9 | 20.6 | 18.8 | 17.8 | 2 (≈ 3.42 µM) | 17.3 | 11.4 | 0.25 (≈ 0.427 µM) |
| C=C[C@]1(C)C[C@@H](OC(=O)CSC(C)(C)CNC(=O)[C@H](N)c2ccccc2)[C@]2(C)[C@H](C)CC[C@]3(CCC(=O)[C@H]32)[C@@H](C)[C@@H]1O | 10.2 | 9.98 | 10.8 | 10.6 | 16 (≈ 26.7 µM) | 10 | 9.2 | 16 (≈ 26.7 µM) | 10.1 | 9.41 | 10.8 | 11.3 | 8 (≈ 13.4 µM) | 10.9 | 11 | 2 (≈ 3.34 µM) |
| C=C[C@]1(C)C[C@@H](OC(=O)CSC(C)(C)CNC(=O)[C@@H](N)c2ccccc2)[C@]2(C)[C@H](C)CC[C@]3(CCC(=O)[C@H]32)[C@@H](C)[C@@H]1O | 10.3 | 10.1 | 11.2 | 10.4 | 4 (≈ 6.68 µM) | 10.6 | 10 | 8 (≈ 13.4 µM) | 10.7 | 9.82 | 10.7 | 9.89 | 4 (≈ 6.68 µM) | 10.3 | 11.2 | 0.25 (≈ 0.417 µM) |
| C=C[C@]1(C)C[C@@H](OC(=O)CSC(C)(C)CNC(=O)c2cc3ccccc3[nH]2)[C@]2(C)[C@H](C)CC[C@]3(CCC(=O)[C@H]32)[C@@H](C)[C@@H]1O | 8.52 | 8.77 | 9 | 9.62 | 16 (≈ 26.3 µM) | 8.84 | 8.87 | 8 (≈ 13.1 µM) | 9.31 | 9.05 | 10.8 | 9.52 | 16 (≈ 26.3 µM) | 10.3 | 9.25 | 2 (≈ 3.28 µM) |
| C=C[C@]1(C)C[C@@H](OC(=O)CSC(C)(C)CNC(=O)OCC(C)C)[C@]2(C)[C@H](C)CC[C@]3(CCC(=O)[C@H]32)[C@@H](C)[C@@H]1O | 10.9 | 9.56 | 11.1 | 9.01 | 8 (≈ 14.1 µM) | 11 | 9.91 | 4 (≈ 7.07 µM) | 9.85 | 9.64 | 10.3 | 9.55 | 16 (≈ 28.3 µM) | 10.6 | 10.2 | 2 (≈ 3.53 µM) |
| C=C[C@]1(C)C[C@@H](OC(=O)CSC(C)(C)CNC(=O)OCc2ccccc2)[C@]2(C)[C@H](C)CC[C@]3(CCC(=O)[C@H]32)[C@@H](C)[C@@H]1O | 12.7 | 11.5 | 11 | 10.6 | 32 (≈ 53.3 µM) | 10.2 | 11.7 | 16 (≈ 26.7 µM) | 10.7 | 10.4 | 14.7 | 15.3 | 32 (≈ 53.3 µM) | 11 | 11.5 | 4 (≈ 6.67 µM) |
| C=C[C@]1(C)C[C@@H](OC(=O)CSCCN(CC)CC)[C@]2(C)[C@H](C)CC[C@]3(CCC(=O)[C@H]32)[C@@H](C)[C@@H]1O [TIAMULIN] | 18.3 | 17.6 | 16.4 | 11.4 | 2 (≈ 4.05 µM) | 15.6 | 15.2 | 2 (≈ 4.05 µM) | 11.1 | 16.5 | 18.3 | 16.5 | 2 (≈ 4.05 µM) | 14.5 | 12.3 | 0.5 (≈ 1.01 µM) |
| C=C[C@]1(C)C[C@@H](OC(=O)CSC(C)(C)CNC(=O)[C@H](N)C(C)C)[C@]2(C)[C@H](C)CC[C@]3(CCC(=O)[C@H]32)[C@@H](C)[C@@H]1O [VALNEMULIN] | 25.8 | 22.9 | 27.5 | 14.5 | 0.5 (≈ 0.885 µM) | 25.9 | 19.5 | 0.5 (≈ 0.885 µM) | 12.8 | 20.4 | 24.5 | 23.7 | 0.5 (≈ 0.885 µM) | 22.6 | 15.8 | 0.125 (≈ 0.221 µM) |
